Data from ChEMBL document CHEMBL1145938, “Synthesis and structure-activity relationship of aminobenzophenones. A novel class of p38 MAP kinase inhibitors with high antiinflammatory activity” (J Med Chem, 2003).

Key:
[1] = target: T1, Mitogen-activated protein kinase 14 (Homo sapiens, UniProt Q16539); assay: In vitro inhibitory activity determined against human mitogen-activated protein kinase p38 alpha
[2] = target: T2, MAP kinase p38 (Homo sapiens, UniProt O15264+Q15759+Q16539+P53778); assay: In vitro inhibition of IL1-beta release from LPS stimulated human peripheral blood mononuclear cells.; assay type: functional
Method in brief: (§1)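 Human PBMC from buffy coats (Lymphoprep), 5×10^5 cells/mL in RPMI1640 with 2% FCS, glutamine, penicillin/streptomycin; 30 min preincubation with compound, then LPS stimulation, 18 h at 37 °C, 5% CO2.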

[3] = target: T2, MAP kinase p38; assay: In vitro inhibition of TNF-alpha release from LPS stimulated human peripheral blood mononuclear cells.; assay type: functional; method in brief: as §1
[4] = tested on: Mus musculus; assay: Inhibition of ear swelling induced by 12-O-tetradecanoylphorbol-13-acetate (TPA) in murine chronic irritative contact dermatitis model at 0.001 mg/ear (in vivo); assay type: functional
Method in brief: (§2)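 Murine TPA-induced chronic irritative ear dermatitis, with compound given topically per ear. Ear swelling and ear weight were determined 5 h after the last application. Values are mean % inhibition ± SEM of three to five experiments.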

[5] = tested on: Mus musculus; assay: Inhibition of ear weight induced by 12-O-tetradecanoylphorbol-13-acetate (TPA) in murine chronic irritative contact dermatitis model at 0.001 mg/ear (in vivo); assay type: functional; method in brief: as §2
[6] = target: T3, Myeloperoxidase (Mus musculus) (UniProt P11247); assay: Inhibition of myeloperoxidase (MPO) activity induced by TPA in murine chronic irritative contact dermatitis model at 0.001 mg/ear (in vivo); assay type: organism-based
T3 sequence (whole entry): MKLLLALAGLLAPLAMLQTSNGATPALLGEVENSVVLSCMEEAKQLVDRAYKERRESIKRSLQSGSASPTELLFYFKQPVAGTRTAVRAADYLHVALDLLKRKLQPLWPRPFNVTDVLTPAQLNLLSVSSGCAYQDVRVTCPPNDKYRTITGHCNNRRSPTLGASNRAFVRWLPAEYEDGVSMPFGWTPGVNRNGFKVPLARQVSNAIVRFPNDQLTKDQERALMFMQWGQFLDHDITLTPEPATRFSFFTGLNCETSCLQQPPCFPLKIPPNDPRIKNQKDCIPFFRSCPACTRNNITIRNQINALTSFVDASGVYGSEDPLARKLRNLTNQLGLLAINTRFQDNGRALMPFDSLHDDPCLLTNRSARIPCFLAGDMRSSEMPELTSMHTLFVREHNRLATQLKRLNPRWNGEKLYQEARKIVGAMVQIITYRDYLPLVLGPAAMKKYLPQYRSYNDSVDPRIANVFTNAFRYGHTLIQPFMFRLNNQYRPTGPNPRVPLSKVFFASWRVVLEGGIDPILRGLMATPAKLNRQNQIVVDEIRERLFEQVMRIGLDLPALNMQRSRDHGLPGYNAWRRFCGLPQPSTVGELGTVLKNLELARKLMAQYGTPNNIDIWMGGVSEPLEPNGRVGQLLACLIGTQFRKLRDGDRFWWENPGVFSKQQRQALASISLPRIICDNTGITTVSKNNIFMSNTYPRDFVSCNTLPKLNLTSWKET

[7] = target: Mitogen-activated protein kinase; ERK1/ERK2 (Homo sapiens) (UniProt P27361+P28482); assay: Inhibition of Mitogen-activated protein kinase 3/Mitogen-activated protein kinase 1 (ERK) at 10 uM; assay type: protein assay
Mitogen-activated protein kinase; ERK1/ERK2 (Homo sapiens), sequence (P27361 whole entry, looked up): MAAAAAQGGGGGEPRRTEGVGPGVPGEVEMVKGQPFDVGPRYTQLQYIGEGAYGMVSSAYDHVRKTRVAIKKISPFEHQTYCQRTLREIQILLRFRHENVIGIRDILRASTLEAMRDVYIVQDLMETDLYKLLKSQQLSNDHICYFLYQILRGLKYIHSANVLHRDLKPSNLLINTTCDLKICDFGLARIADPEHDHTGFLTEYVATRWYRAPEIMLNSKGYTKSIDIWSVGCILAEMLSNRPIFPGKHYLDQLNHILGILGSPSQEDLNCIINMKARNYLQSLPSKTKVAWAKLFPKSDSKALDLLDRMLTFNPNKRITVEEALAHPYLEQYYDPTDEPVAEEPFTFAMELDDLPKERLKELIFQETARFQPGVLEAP
Mitogen-activated protein kinase; ERK1/ERK2 (Homo sapiens), sequence (P28482 whole entry, looked up): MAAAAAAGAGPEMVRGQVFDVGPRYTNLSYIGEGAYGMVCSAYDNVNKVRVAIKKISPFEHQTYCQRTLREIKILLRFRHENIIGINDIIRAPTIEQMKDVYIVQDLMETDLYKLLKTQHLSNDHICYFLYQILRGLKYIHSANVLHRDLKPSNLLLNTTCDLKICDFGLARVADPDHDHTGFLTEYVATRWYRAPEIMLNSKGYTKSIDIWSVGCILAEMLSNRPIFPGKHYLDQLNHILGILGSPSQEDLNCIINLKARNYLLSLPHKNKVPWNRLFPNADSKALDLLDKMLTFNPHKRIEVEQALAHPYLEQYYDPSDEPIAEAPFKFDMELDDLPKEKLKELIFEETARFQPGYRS
Method in brief: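 MCF-7 cells stimulated with EGF; ERK1/2 activity measured with a modified cell-signalling ERK1/2 kinase kit in presence of compound.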

[8] = target: T1, Mitogen-activated protein kinase 14; assay: Inhibition of Mitogen-activated protein kinase p38 alpha at 1 uM
Method in brief: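 FLAG-tagged p38α cDNA was transfected into COS-1 cells. Kinase activity of the expressed isoform was measured with compound at 1 μM.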

[9] = target: Mitogen-activated protein kinase 11 (Homo sapiens) (UniProt Q15759); assay: Inhibition of Mitogen-activated protein kinase p38 beta at 1 uM
Mitogen-activated protein kinase 11 (Homo sapiens), sequence (Q15759 whole entry, canonical isoform): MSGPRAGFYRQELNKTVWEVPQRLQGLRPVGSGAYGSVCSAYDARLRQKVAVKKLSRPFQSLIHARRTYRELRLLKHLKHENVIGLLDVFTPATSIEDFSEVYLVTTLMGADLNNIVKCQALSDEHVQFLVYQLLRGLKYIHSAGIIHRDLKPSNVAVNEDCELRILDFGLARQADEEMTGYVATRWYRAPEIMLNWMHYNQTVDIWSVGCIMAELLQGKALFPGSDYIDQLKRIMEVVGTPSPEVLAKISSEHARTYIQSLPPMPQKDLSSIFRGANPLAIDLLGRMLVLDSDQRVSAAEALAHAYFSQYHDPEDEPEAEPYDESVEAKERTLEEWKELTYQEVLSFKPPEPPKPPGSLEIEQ
Method in brief: (§3)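 FLAG-tagged p38 isoform cDNA (β2, γ or δ) transfected into COS-1 cells; kinase activity of the expressed isoform measured with compound at 1 μM.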

[10] = target: T4, Mitogen-activated protein kinase 13 (Homo sapiens) (UniProt O15264); assay: Inhibition of Mitogen-activated protein kinase p38 delta at 1 uM; method in brief: as §3
T4 sequence (whole entry): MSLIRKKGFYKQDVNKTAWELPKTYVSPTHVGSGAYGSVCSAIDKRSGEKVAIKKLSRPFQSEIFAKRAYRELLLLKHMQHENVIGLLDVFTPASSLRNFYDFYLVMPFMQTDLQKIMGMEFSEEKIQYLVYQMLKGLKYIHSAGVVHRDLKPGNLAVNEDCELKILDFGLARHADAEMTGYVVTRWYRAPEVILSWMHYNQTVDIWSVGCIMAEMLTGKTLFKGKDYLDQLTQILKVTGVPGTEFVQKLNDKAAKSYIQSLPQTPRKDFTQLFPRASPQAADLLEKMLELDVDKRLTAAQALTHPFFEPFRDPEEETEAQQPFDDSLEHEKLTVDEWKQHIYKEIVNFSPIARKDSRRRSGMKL

[11] = target: T5, Mitogen-activated protein kinase 12 (Homo sapiens) (UniProt P53778); assay: Inhibition of Mitogen-activated protein kinase p38 gamma at 1 uM; method in brief: as §3
T5 sequence (whole entry): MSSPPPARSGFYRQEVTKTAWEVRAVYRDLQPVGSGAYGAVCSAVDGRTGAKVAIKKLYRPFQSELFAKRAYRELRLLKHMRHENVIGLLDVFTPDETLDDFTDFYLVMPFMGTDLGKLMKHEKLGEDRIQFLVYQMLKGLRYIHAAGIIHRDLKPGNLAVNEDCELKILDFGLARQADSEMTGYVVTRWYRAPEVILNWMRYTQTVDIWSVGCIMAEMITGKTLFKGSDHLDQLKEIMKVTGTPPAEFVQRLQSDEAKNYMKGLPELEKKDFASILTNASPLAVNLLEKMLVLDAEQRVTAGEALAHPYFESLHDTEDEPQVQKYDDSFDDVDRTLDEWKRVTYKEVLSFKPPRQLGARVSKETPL

[12] = species on record: Mus musculus; assay: Inhibition of ear swelling in oxazolone-induced murine allergic contact dermatitis at 0.5 mg/ear at 24 hr; assay type: functional
Method in brief: (§4)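 Groups of six female inbred BALB/cABOM mice (18–21 g) were sensitized with oxazolone on the clipped abdomen 7 days before right-ear challenge. Compound in acetone (20 μL) or vehicle was applied once, 30 min after challenge. Ear swelling (right minus left ear thickness) was read at 24, 48 and 72 h. Values are mean % inhibition ± SEM of four or five experiments.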

[13] = tested on: Mus musculus; assay: Inhibition of ear swelling induced by 12-O-tetradecanoylphorbol-13-acetate (TPA) in murine chronic irritative contact dermatitis model at 0.5 mg/ear (in vivo); assay type: functional; method in brief: as §2
[14] = species on record: Mus musculus; assay: Inhibition of ear swelling induced by oxazolone induced murine allergic contact dermatitis model at 0.5 mg/ear at 72 hr; assay type: functional; method in brief: as §4
[15] = tested on: Mus musculus; assay: Inhibition of ear weight induced by 12-O-tetradecanoylphorbol-13-acetate (TPA) in murine chronic irritative contact dermatitis model at 0.5 mg/ear (in vivo); assay type: functional; method in brief: as §2
[16] = target: T3, Myeloperoxidase (Mus musculus); assay: Inhibition of myeloperoxidase (MPO) activity induced by TPA in murine chronic irritative contact dermatitis model at 0.5 mg/ear (in vivo); assay type: organism-based
[17] = species on record: Homo sapiens; assay: In vitro inhibition of gamma-interferon release by human […]; assay type: functional
Method in brief: (§5)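 Human PBMC were isolated from buffy coats and diluted 1:1 in saline. Cells were held at 5×10^5 cells/mL in RPMI1640 with 2 mM glutamine and penicillin/streptomycin, then preincubated 30 min with compound. IL-12: 2% FCS, IFN-γ 95 ng/mL for 18 h, then LPS for 24 h. IL-2 and IFN-γ: 10% FCS, phytohemagglutinin for 48 h. Supernatant cytokine measured by sandwich ELISA.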

[18] = species on record: Homo sapiens; assay: In vitro inhibition of cytokine IL-12 release by human […]; assay type: functional; method in brief: as §5
[19] = species on record: Homo sapiens; assay: In vitro inhibition of cytokine IL-2 release by human […]; assay type: functional; method in brief: as §5
[20] = target: T2, MAP kinase p38; assay: In vitro inhibition of cytokine IL-6 release by human […]; assay type: functional
Method in brief: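 PBMC isolated from buffy coats, 5×10^5 cells/mL in RPMI1640 plus 2% FCS, glutamine and antibiotics. Compound added 30 min before LPS; culture 6 h. Supernatant IL-6 or IL-8 quantified by ELISA kits.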

[21] = target: Mitogen-activated protein kinase 8 (Homo sapiens) (UniProt P45983); assay: Inhibition of c-Jun N-terminal kinase 1 at 10 uM
Mitogen-activated protein kinase 8 (Homo sapiens), sequence (P45983 whole entry): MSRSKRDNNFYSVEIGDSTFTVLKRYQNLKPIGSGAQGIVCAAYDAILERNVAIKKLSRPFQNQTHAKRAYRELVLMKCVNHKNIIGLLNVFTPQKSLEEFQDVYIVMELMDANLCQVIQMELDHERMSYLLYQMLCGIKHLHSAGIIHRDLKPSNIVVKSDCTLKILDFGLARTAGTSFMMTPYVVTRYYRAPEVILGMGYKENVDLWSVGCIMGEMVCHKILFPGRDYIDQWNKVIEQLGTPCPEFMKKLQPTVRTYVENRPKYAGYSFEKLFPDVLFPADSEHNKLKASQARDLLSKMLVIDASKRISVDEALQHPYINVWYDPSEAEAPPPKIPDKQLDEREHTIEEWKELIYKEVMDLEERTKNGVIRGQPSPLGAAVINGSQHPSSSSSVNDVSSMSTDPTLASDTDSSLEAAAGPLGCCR
Method in brief: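 JNK1 activity from UV-stimulated MCF-7 cells, measured with a JNK1 kinase kit in presence of compound.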

[22] = target: T2, MAP kinase p38; assay: In vitro inhibition of cytokine IL-10 release by human […]; assay type: functional
Method in brief: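 Buffy-coat PBMC at 5×10^5 cells/mL in RPMI1640 with 10% FCS, glutamine, antibiotics; 30 min compound preincubation, then phytohemagglutinin stimulation and 48 h incubation.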

[23] = target: T2, MAP kinase p38; assay: In vitro inhibition of cytokine IL-8 release by human peripheral blood mononuclear cells
[24] = tested on: Mus musculus; assay: Inhibition of ear swelling induced by oxazolone in murine allergic contact dermatitis model at 0.5 mg/ear at 48 hr (in vivo)
[25] = target: T3, Myeloperoxidase (Mus musculus); assay: Inhibition of myeloperoxidase (MPO) activity induced by oxazolone in murine allergic contact dermatitis model at 0.5 mg/ear at 72 hr

T1 sequence (Q16539 whole entry): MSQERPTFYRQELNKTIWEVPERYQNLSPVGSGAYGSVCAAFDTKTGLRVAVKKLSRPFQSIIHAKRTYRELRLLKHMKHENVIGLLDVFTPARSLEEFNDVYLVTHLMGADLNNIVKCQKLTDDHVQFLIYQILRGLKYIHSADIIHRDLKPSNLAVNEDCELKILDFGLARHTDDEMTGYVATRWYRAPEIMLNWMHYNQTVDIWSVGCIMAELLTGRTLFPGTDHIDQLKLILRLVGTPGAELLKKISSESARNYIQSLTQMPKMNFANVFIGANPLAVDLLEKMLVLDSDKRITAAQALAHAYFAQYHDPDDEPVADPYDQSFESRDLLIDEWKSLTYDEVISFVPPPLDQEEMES

SMILES	IC50 [1]	IC50 [2]	IC50 [3]	other results
CCNC(=O)Nc1ccccc1Nc1ccc(C(=O)c2ccccc2C)c(Cl)c1	21 nM	9 nM	3 nM	
COc1ccccc1C(=O)c1ccc(Nc2ccccc2N)cc1Cl	5 nM	28 nM	20 nM	
Cc1ccccc1C(=O)c1ccc(Nc2ccccc2N)cc1C	13 nM	22 nM	8 nM	
C=C(c1ccccc1C)c1ccc(Nc2ccccc2N)cc1Cl	1550 nM	> 5000 nM	> 10000 nM	
Cc1cccc(C(=O)c2ccc(Nc3ccccc3N)cc2)c1	574 nM	580 nM	467 nM	
Cc1ccccc1C(=O)c1ccc(Nc2ccccc2)cc1Cl	7 nM	119 nM	24 nM	
CC(=O)Nc1ccccc1Nc1ccc(C(=O)c2ccccc2C)c(Cl)c1	63 nM	21 nM	10 nM	
Cc1ccccc1C(=O)c1ccc(Nc2ccccc2[N+](=O)[O-])cc1Cl	437 nM	427 nM	382 nM	
Nc1ccccc1Nc1ccc(C(=O)c2ccccc2)c(Cl)c1	139 nM	437 nM	214 nM	
CCCCC(=O)O[C@]1(C(=O)CO)[C@@H](C)C[C@H]2[C@@H]3CCC4=CC(=O)C=C[C@]4(C)[C@@]3(F)[C@@H](O)C[C@@]21C [BETAMETHASONE VALERATE]				Inhibition [4]: 41%; Inhibition [5]: 38%; inhibition [6]: 67%
CCOC(=O)Nc1ccccc1Nc1ccc(C(=O)c2ccccc2C)c(Cl)c1	42 nM	16 nM	6 nM	
Nc1ccccc1Nc1ccc(C(=O)c2ccccc2-c2ccccc2)cc1	811 nM	483 nM	444 nM	
Cc1ccccc1C(=O)c1ccc(N(C)c2ccccc2N)cc1Cl	101 nM	70 nM	44 nM	
Nc1ccccc1Nc1ccc(C(=O)c2ccccc2)cc1	145 nM	226 nM	159 nM	
Cc1cc(F)ccc1Nc1ccc(C(=O)c2ccccc2C)c(Cl)c1	4 nM	17 nM	4 nM	inhibition [7]: 0%; inhibition [8]: 88%; inhibition [9]: 92%; inhibition [10]: 4%; inhibition [11]: 5%; Inhibition [12]: 40%; Inhibition [13]: 26%; Inhibition [14]: 54%; Inhibition [15]: 26%; inhibition [16]: 60%; IC50 [17]: > 1000 nM; IC50 [18]: > 1000 nM; IC50 [19]: > 1000 nM; IC50 [20]: 35 nM; inhibition [21]: 0%; IC50 [22]: 51 nM; IC50 [23]: 79 nM; Inhibition [24]: 46%; inhibition [25]: 57%
Cc1ccccc1Nc1ccc(C(=O)c2ccccc2C)c(Cl)c1	12 nM	26 nM	14 nM	
O=C(c1ccccc1)c1ccc(Nc2ccccc2)cc1	193 nM	175 nM	1349 nM	
Cc1ccccc1C(=O)c1ccc(Nc2ccccc2N)cc1	29 nM	67 nM	47 nM	
Nc1ccccc1Nc1ccc(C(=O)c2ccccc2Br)cc1	54 nM	45 nM	34 nM	
Fc1ccc(-c2ncn(C3CCNCC3)c2-c2ccncc2)cc1 [VK-19911]				inhibition [7]: 0%; inhibition [8]: 73%; inhibition [9]: 59%; inhibition [10]: 8%; inhibition [11]: 0%; IC50 [17]: > 1000 nM; IC50 [18]: > 1000 nM; IC50 [19]: > 1000 nM; inhibition [21]: 9%
Cc1ccccc1Cc1ccc(Nc2ccc(F)cc2N)cc1Cl	> 100000 nM	> 10000 nM	> 10000 nM	
Cc1cc(C(=O)c2ccccc2C)ccc1Nc1ccccc1N	143 nM	343 nM	127 nM	
